This note sets out measurements from ChEMBL document CHEMBL1127669, “Conformationally constrained peptides and semipeptides derived from RGD as potent inhibitors of the platelet fibrinogen receptor and platelet aggregation” (J Med Chem, 1994).

Assay [1] addresses T1, Integrin alpha-IIb/beta-3 (Homo sapiens, UniProt P05106+P08514). Put plainly: Inhibition of [3H]-SKF- 107260 binding to purified GPIIb/IIIa from human platelets reconstituted in liposomes. In a few lines:
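Competition binding on filter wells precoated with 10 µg/mL polylysine. Reaction started with 0.5 µg lectin-purified receptor, incubated 1 h at room temperature, filtered, washed in ice-cold buffer, scintillation counted. IC50 from nonlinear least-squares fit; Ki by Cheng–Prusoff. Mean of quadruplicates, single experiment.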

Another assay is filed under the species Canis familiaris. Description: Inhibition of platelet aggregation in canine platelet rich plasma induced by ADP. Format: functional, Canis lupus familiaris. In outline:
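Citrated canine PRP aggregation read optically by light transmittance. Peptide stock was 12 mM in 0.2 M acetic acid. Final 200 µM peptide and 10 µM ADP, pH 7.7, after 5-min preincubation with peptide.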

The target of assay [2] is T1, Integrin alpha-IIb/beta-3. Description: Tested for inhibition of fibrinogen binding to purified GPIIb/IIIa isolated from human platelets and reconstituted in liposomes. In a few lines:
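Displacement of [¹²⁵I]fibrinogen from purified human platelet GPIIb/IIIa incorporated into phospholipid vesicles. Values without statistical limits come from a single determination.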

T1 sequence (P05106 27-788 limits assumed): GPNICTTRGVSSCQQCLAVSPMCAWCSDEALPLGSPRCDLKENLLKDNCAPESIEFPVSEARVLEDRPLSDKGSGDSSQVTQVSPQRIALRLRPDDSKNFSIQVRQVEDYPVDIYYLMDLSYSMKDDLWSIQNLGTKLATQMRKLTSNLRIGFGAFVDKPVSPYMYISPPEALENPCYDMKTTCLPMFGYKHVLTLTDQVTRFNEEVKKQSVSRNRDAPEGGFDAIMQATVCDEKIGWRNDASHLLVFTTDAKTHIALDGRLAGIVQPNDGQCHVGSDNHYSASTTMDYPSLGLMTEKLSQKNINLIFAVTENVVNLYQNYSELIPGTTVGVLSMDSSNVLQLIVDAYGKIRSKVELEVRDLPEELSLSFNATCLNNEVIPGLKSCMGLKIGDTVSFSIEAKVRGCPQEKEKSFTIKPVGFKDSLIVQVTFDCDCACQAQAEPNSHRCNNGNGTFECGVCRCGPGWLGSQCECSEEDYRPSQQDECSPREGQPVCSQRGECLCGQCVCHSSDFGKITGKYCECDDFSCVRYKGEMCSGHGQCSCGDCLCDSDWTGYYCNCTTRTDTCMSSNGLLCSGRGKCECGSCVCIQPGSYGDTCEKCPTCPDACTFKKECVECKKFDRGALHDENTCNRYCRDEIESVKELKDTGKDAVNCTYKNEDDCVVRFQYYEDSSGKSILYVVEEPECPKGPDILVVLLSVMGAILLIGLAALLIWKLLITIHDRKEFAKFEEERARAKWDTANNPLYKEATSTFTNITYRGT
T1 sequence (P08514 32-887 limits assumed): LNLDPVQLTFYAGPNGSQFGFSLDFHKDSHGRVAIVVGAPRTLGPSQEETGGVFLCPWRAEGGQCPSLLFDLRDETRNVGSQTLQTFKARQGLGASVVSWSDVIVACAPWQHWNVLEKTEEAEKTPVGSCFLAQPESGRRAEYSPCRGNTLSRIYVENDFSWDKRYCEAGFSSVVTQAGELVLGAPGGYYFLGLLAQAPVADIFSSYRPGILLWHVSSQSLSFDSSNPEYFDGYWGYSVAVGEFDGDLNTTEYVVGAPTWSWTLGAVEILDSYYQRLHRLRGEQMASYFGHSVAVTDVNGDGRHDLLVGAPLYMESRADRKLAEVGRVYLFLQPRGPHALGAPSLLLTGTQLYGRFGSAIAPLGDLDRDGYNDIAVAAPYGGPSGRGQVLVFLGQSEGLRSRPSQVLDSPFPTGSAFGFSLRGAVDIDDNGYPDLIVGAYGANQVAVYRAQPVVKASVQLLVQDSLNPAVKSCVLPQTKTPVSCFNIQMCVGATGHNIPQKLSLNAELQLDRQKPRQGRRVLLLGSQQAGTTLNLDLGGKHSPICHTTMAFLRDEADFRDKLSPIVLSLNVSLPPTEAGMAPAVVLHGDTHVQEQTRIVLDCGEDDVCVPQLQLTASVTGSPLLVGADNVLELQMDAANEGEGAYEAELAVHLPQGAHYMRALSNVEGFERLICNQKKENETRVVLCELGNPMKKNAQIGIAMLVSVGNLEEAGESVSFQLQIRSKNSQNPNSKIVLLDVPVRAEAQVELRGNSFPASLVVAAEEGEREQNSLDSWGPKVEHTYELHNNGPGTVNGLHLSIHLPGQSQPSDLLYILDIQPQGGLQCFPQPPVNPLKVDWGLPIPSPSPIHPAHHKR
T1 sequence (P08514 891-1039 limits assumed): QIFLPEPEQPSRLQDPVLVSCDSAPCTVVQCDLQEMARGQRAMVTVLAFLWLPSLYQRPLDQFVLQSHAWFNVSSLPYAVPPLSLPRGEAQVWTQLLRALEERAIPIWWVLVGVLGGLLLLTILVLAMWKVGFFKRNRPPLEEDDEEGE

Consider `CC(=O)N[C@H]1CSSC(C)(C)[C@@H](C(N)=O)NC(=O)[C@H](CC(=O)O)NC(=O)CNC(=O)[C@H](CCCN=C(N)N)N(C)C1=O`, for which the Ki (usually a measure of affinity in units of concentration, obtained from inhibition or displacement) in assay [1] turned out to be 102 nM. Inhibition in the assay filed under Canis familiaris (Canis lupus familiaris, Plasma) was half-maximal at 360 nM (IC50).
`CC(=O)N[C@H]1CSSC(C)(C)[C@@H](C(N)=O)NC(=O)[C@H](CC(=O)O)NC(=O)CNC(=O)[C@H](CCCN=C(N)N)N(C)C(=O)CNC1=O` (single isomer, unassigned) gave a Ki in assay [2] of 135 nM. The IC50 (in general, the concentration at which inhibition is half-maximal) in the assay filed under Canis familiaris (Canis lupus familiaris, Plasma) was found to be 360 nM.
In the case of `CC(=O)N[C@@H]1C(=O)N(C)[C@@H](CCCN=C(N)N)C(=O)NCC(=O)N[C@@H](CC(=O)O)C(=O)N[C@H](C(N)=O)C(C)(C)SSC1(C)C` (single isomer, unassigned), in assay [2], the Ki worked out at 2.5 nM. In addition, half-maximal inhibition in the assay filed under Canis familiaris (Canis lupus familiaris, Plasma) (IC50) was put at 370 nM.
In assay [2], `CC(=O)N[C@H]1CSSC(C)(C)[C@@H](C(N)=O)NC(=O)[C@H](CC(=O)O)NC(=O)CNC(=O)[C@H](CCCN=C(N)N)N(C)C(=O)CN(Cc2ccccc2)C1=O` (single isomer, unassigned) yielded a Ki of 430 nM. Also, the midpoint of inhibition in the assay listed under Canis familiaris (Canis lupus familiaris, Plasma), the IC50, lay at 290 nM.
`N=C(N)NCCC[C@@H]1NC(=O)c2ccccc2SSc2ccccc2NC(=O)[C@H](CC(=O)O)NC(=O)CNC1=O` (single isomer, unassigned): the Ki in assay [2] came out at 27 nM. The molecule also displayed an IC50 in the assay listed under Canis familiaris (Canis lupus familiaris, Plasma) of 290 nM.
In assay [2], `CC(=O)N[C@H]1CSSC(C)(C)[C@@H](C(N)=O)NC(=O)[C@H](CC(=O)O)NC(=O)CN(C)C(=O)[C@H](CCCN=C(N)N)NC1=O` (single isomer, unassigned) displayed a Ki of 1250 nM. Besides, the IC50 in the assay listed under Canis familiaris (Canis lupus familiaris, Plasma) amounted to 73400 nM.
`CC(=O)N[C@@H]1C(=O)N[C@@H](CCCN=C(N)N)C(=O)NCC(=O)N[C@@H](CC(=O)O)C(=O)N[C@H](C(N)=O)CSSC1(C)C` (single isomer, unassigned) returned a Ki in assay [2] of 188 nM. The same molecule registered an IC50 in the assay listed under Canis familiaris (Canis lupus familiaris, Plasma) of 7970 nM.
Turning to `CC(=O)N[C@H]1CSSC(C)(C)[C@@H](C(N)=O)NC(=O)[C@H](CC(=O)O)NC(=O)CNC(=O)[C@H](CCCN=C(N)N)N(C)C(=O)CN(C)C1=O` (single isomer, unassigned), the Ki in assay [2] came out at 20 nM. Also, in the assay listed under Canis familiaris (Canis lupus familiaris, Plasma), inhibition was half-maximal at 150 nM (IC50).
In the same order, the values of `CC(=O)N[C@H]1CSSC(C)(C)[C@@H](C(N)=O)NC(=O)[C@H](CC(=O)O)NC(=O)CN(C)C(=O)[C@H](CCCN=C(N)N)N(C)C1=O` (single isomer, unassigned) are 15100 nM and 39500 nM.
Consider `CC(=O)N[C@@H]1CSSC(C)(C)[C@H](C(N)=O)NC(=O)C(CC(=O)O)NC(=O)CNC(=O)C(CCCN=C(N)N)NC1=O` (single isomer, unassigned; 31), for which the Ki in assay [2] is 3000 nM. The molecule further had an IC50 in the assay filed under Canis familiaris of 20300 nM.
